Reference: ChEMBL document CHEMBL4819003, “Optimization of novel oxidative DIMs as Nur77 modulators of the Nur77-Bcl-2 apoptotic pathway” (Eur J Med Chem, 2021)

How the values were obtained:
MDA-MB-231 [1] = test: Cytotoxicity against human MDA-MB-231 cells assessed as inhibition of cell growth measured after 24 hrs by MTT assay; format: functional, cell-based; conditions: MDA-MB-231, 24 h
Procedure, shortened: (§1)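 MTT viability assay, 24 h exposure to a concentration series, 10^4 cells/well. Cancer lines were in DMEM (BT549, MDA-MB-231) or RPMI-1640 (HCT116, SW620) with 10% FBS. MCF10A and NCM460 were in DMEM with 20% FBS and 10 ng/ml EGF. MTT at 5 mg/mL for 4 h at 37 °C, formazan dissolved in DMSO, A490. IC50 from curve fit; mean ± SD, at least 6 experiments.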

BT-549 [2] = test: Cytotoxicity against human BT-549 cells assessed as inhibition of cell growth measured after 24 hrs by MTT assay; format: functional, cell-based; conditions: BT-549, 24 h; procedure, shortened: as §1
MCF-10A = test: Cytotoxicity against human MCF-10A cells assessed as inhibition of cell growth measured after 24 hrs by MTT assay; format: cell-based; conditions: Homo sapiens, MCF-10A, 24 h; procedure, shortened: as §1
HCT-116 [3] = test: Cytotoxicity against human HCT-116 cells assessed as inhibition of cell growth measured after 24 hrs by MTT assay; format: functional, cell-based; conditions: Homo sapiens, HCT-116, 24 h; procedure, shortened: as §1
SW-620 [4] = test: Cytotoxicity against human SW-620 cells assessed as inhibition of cell growth measured after 24 hrs by MTT assay; format: functional, cell-based; conditions: SW-620, 24 h; procedure, shortened: as §1
NCM460 = test: Cytotoxicity against human NCM460 cells assessed as inhibition of cell growth measured after 24 hrs by MTT assay; format: cell-based; conditions: Homo sapiens, NCM460, 24 h; procedure, shortened: as §1
MDA-MB-231 [5] = test: Induction of apoptosis in human MDA-MB-231 cells assessed as viable cells at 0.5 uM measured after 6 hrs by Annexin V-FITC/PI staining based flow cytometry method (reference value: 98.51%); format: functional; conditions: read-out: Activity
Procedure, shortened: (§2)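 Cells seeded at 1×10^6 per well and treated with 0.5 µM for 6 h. Floating and adherent cells pooled, stained with Annexin V-FITC for 10 min and propidium iodide for 5 min, then analysed immediately by flow cytometry in FITC and PC5.5 channels. Mean ± SD, n = 3.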

MDA-MB-231 [6] = test: Induction of apoptosis in human MDA-MB-231 cells assessed as early apoptotic cells at 0.5 uM measured after 6 hrs by Annexin V-FITC/PI staining based flow cytometry method (reference value: 1.27%); format: functional; procedure, shortened: as §2
MDA-MB-231 [7] = test: Induction of apoptosis in human MDA-MB-231 cells assessed as late apoptotic cells at 0.5 uM measured after 6 hrs by Annexin V-FITC/PI staining based flowcytometry method (reference value: 0.11%); format: functional; procedure, shortened: as §2
MDA-MB-231 [8] = test: Induction of apoptosis in human MDA-MB-231 cells assessed as necrotic cells at 0.5 uM measured after 6 hrs by Annexin V-FITC/PI staining based flow cytometry method (reference value: 0.11%); format: functional; procedure, shortened: as §2
BT-549 [9] = test: Induction of apoptosis in human BT-549 cells assessed as viable cells at 0.5 uM measured after 6 hrs by Annexin V-FITC/PI staining based flow cytometry method (reference value: 98.51%); format: functional; conditions: read-out: Activity; procedure, shortened: as §2
BT-549 [10] = test: Induction of apoptosis in human BT-549 cells assessed as early apoptotic cells at 0.5 uM measured after 6 hrs by Annexin V-FITC/PI staining based flow cytometry method (reference value: 1.27%); format: functional; procedure, shortened: as §2
BT-549 [11] = test: Induction of apoptosis in human BT-549 cells assessed as late apoptotic cells at 0.5 uM measured after 6 hrs by Annexin V-FITC/PI staining based flow cytometry method (reference value: 0.11%); format: functional; procedure, shortened: as §2
BT-549 [12] = test: Induction of apoptosis in human BT-549 cells assessed as necrotic cells at 0.5 uM measured after 6 hrs by Annexin V-FITC/PI staining based flow cytometry method (reference value: 0.11%); format: functional; procedure, shortened: as §2
HCT-116 [13] = test: Induction of apoptosis in human HCT-116 cells assessed as viable cells at 0.5 uM measured after 6 hrs by Annexin V-FITC/PI staining based flow cytometry method (reference value: 98.18%); format: functional; conditions: read-out: Activity; procedure, shortened: as §2
HCT-116 [14] = test: Induction of apoptosis in human HCT-116 cells assessed as early apoptotic cells at 0.5 uM measured after 6 hrs by Annexin V-FITC/PI staining based flow cytometry method (reference value: 1.39%); format: functional; procedure, shortened: as §2
HCT-116 [15] = test: Induction of apoptosis in human HCT-116 cells assessed as late apoptotic cells at 0.5 uM measured after 6 hrs by Annexin V-FITC/PI staining based flow cytometry method (reference value: 0.06%); format: functional; procedure, shortened: as §2
HCT-116 [16] = test: Induction of apoptosis in human HCT-116 cells assessed as necrotic cells at 0.5 uM measured after 6 hrs by Annexin V-FITC/PI staining based flow cytometry method (reference value: 0.37%); format: functional; procedure, shortened: as §2
SW-620 [17] = test: Induction of apoptosis in human SW-620 cells assessed as early apoptotic cells at 0.5 uM measured after 6 hrs by Annexin V-FITC/PI staining based flow cytometry method (reference value: 1.02%); format: functional
SW-620 [18] = test: Induction of apoptosis in human SW-620 cells assessed as late apoptotic cells at 0.5 uM measured after 6 hrs by Annexin V-FITC/PI staining based flow cytometry method (reference value: 0.05%); format: functional; procedure, shortened: as §2
SW-620 [19] = test: Induction of apoptosis in human SW-620 cells assessed as necrotic cells at 0.5 uM measured after 6 hrs by Annexin V-FITC/PI staining based flow cytometry method (reference value: 0.26%); format: functional; procedure, shortened: as §2
[20] = target: T1, Nuclear receptor subfamily 4immunitygroup A member 1 (Homo sapiens, UniProt P22736); test: Binding affinity to recombinant human N-terminal His-tagged Nur77-LBD (367 to 598 residues) expressed in Escherichia coli BL21 DE3 by flourescence quenching assay
Procedure, shortened: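 Human Nur77-LBD (367–598), N-terminal His tag, pET15b in E. coli BL21 DE3, Ni resin purified. Nur77-LBD at 1 µM in PBS in a quartz cell, titrated with compound over 0.01–1 µM at 25 °C. Excitation 280 nm, emission scanned 300–500 nm; peak intensity at 330 nm versus compound concentration fitted to a reported formula for Kd.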

[21] = target: T1, Nuclear receptor subfamily 4immunitygroup A member 1; test: Binding affinity to recombinant human N-terminal His-tagged Nur77-LBD (367 to 598 residues) expressed in Escherichia coli BL21 DE3 by surface plasmon resonance assay
Procedure, shortened: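 His-tagged human Nur77-LBD (367–598) from E. coli BL21 DE3, diluted to 0.05 mg/mL in 10 mM NaAc pH 5.0 and amine-coupled to a CM5 chip (~9000 RU). Compounds at 0.01–5 µM in PBS with 0.4% DMSO, 25 °C, 30 µL/min; 150 s association, 420 s dissociation, regeneration with 10 mM glycine-HCl pH 2.5. Reference- and blank-subtracted; Kd from global 1:1 kinetic fit.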

[22] = MRT(0 to t) in male Sprague-Dawley rat at 0.5 mg/kg, iv measured for 36 hrs by LC-MS/MS analysis; format: ADME, organism-based; conditions: in vivo
[23] = Selectivity index, ratio of IC50 for human NCM460 cells to IC50 for human HCT-116 cells; format: toxicity; conditions: NCM460 cells versus HCT-116 cells, read-out: Ratio IC50

T1 sequence (P22736 whole entry, the tested form may be a part): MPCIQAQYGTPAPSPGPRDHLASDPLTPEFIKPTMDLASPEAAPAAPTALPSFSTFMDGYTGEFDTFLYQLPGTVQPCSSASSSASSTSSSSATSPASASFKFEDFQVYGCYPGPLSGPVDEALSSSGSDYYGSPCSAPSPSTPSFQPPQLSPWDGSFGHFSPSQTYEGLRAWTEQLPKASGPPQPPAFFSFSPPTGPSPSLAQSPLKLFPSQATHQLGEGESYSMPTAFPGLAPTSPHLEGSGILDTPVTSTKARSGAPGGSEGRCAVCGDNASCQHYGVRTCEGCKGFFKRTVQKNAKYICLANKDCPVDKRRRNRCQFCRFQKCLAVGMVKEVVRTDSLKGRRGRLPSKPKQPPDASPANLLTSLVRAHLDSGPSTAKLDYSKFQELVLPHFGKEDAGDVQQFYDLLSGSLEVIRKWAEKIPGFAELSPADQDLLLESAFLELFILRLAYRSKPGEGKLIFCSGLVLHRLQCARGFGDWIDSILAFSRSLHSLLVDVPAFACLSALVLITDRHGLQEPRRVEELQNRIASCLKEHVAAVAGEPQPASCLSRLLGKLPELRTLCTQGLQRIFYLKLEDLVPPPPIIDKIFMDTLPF

| Compound | IC50 (MDA-MB-231 [1]) [nM] | IC50 (BT-549 [2]) [nM] | IC50 (MCF-10A) [nM] | IC50 (HCT-116 [3]) [nM] | IC50 (SW-620 [4]) [nM] | IC50 (NCM460) [nM] | viability at 0.5 µM (MDA-MB-231 [5]) [%] | Activity (MDA-MB-231 [6]) [%] | Activity (MDA-MB-231 [7]) [%] | Activity (MDA-MB-231 [8]) [%] | viability at 0.5 µM (BT-549 [9]) [%] | Activity (BT-549 [10]) [%] | Activity (BT-549 [11]) [%] | Activity (BT-549 [12]) [%] | viability at 0.5 µM (HCT-116 [13]) [%] | Activity (HCT-116 [14]) [%] | Activity (HCT-116 [15]) [%] | Activity (HCT-116 [16]) [%] | Activity (SW-620 [17]) [%] | Activity (SW-620 [18]) [%] | other results |
| --- | --- | --- | --- | --- | --- | --- | --- | --- | --- | --- | --- | --- | --- | --- | --- | --- | --- | --- | --- | --- | --- |
| CS(=O)(=O)[O-].FC(F)(F)c1ccc([C+](c2c[nH]c3ccccc23)c2c[nH]c3ccccc23)cc1 | 220 | 170 | 4290 | 270 | 180 | 6840 | 85.7 | 12.18 | 0.65 | 1.47 | 74 | 20.65 | 4.21 | 1.17 | 81.6 | 11.05 | 3.58 | 3.81 | 12.97 | 15.18 | Activity (SW-620 [19]): 1.47%; Kd [20]: 217 nM; Kd [21]: 110 nM; MRT last at 36 h [22]: 4.31 h |
| CS(=O)(=O)[O-].Cn1cc([C+](c2ccc(C(F)(F)F)cc2)c2c[nH]c3ccccc23)c2ccccc21 | 60 | 40 | 2190 | 90 | 100 | 4630 | 33.7 | 62.49 | 3.04 | 0.74 | 14.4 | 73.75 | 10.97 | 0.88 | 33.3 | 44.48 | 19.94 | 2.3 | 29.59 | 62.95 | Activity (SW-620 [19]): 0.38%; Kd [20]: 66 nM; Kd [21]: 33 nM; selectivity ratio [23]: 50 |
